Among the data in ChEMBL document CHEMBL2311371, “Effects of fluorines on nonsecosteroidal vitamin D receptor agonists” (2013) are Activity values, retold here.

SMILES strings stand for the structures.

Assay [1] deals with T1, Vitamin D3 receptor (Homo sapiens) (UniProt P11473).
T1 sequence (whole entry): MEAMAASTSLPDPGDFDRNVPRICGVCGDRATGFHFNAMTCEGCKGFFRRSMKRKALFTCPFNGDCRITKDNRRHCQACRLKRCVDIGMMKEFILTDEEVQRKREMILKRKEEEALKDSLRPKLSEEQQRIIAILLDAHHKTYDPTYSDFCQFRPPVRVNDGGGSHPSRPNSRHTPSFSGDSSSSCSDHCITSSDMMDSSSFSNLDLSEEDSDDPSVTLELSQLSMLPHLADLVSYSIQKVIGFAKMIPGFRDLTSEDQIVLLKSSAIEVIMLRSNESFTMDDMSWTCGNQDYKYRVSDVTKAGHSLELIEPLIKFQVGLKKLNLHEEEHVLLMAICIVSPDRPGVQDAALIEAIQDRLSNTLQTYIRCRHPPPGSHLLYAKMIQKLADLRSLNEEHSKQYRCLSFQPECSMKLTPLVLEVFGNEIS
In words: Agonist activity at VDR in human MG-63 cells assessed as transcriptional activation of osteopontin gene after 3 days by luciferase reporter gene assay relative to 1,25(OH)2D3. In kind it is cell-based. Put shortly:
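MG-63 cells seeded 2×10^3/well, 24 h at 37 °C, 5% CO2. Cotransfected with VDRE-luciferase construct (three osteopontin-promoter VDRE repeats, 0.05 µg) plus pRL-SV40 (0.001 µg) by lipofection. Kept 8 h in MEM with 5% DCC-FBS, then dosed 10^-7 to 10^-11 mol/L (0.1% DMSO) for 3 days. Dual-luciferase readout on lysates. EC50 expressed as ratio to 1,25(OH)2D3 (set 100%).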

A further assay deals with HL-60. As to the kind of experiment: Induction of human HL60 cell differentiation after 4 days by WST-8 assay relative to 1.25-OH2 D3. Type of assay: functional. An outline of the steps:
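HL-60 cells seeded 2×10^5 cells/mL in RPMI-1640 with 10% heat-inactivated FBS and antibiotics, 37 °C, 5% CO2. Cultured 4 days with 10^-10 to 10^-7 M compound. On the final day, PMA (final 100 ng/mL) plus WST-8 (final 20%) added for 90 min; absorbance change read at 450 nm. EC50 expressed as ratio to 1,25(OH)2D3 (set 100%).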

The target of assay [2] is T1, Vitamin D3 receptor (Homo sapiens). As to the kind of experiment: Agonist activity at VDR in human MG-63 cells assessed as osteocalcin production compound incubated for 8 hrs measured after 4 days by EIA relative to 1,25(OH)2D3. Type of assay: cell-based. Put shortly: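 MG-63 cells seeded 2×10^3/well in serum-free MEM, 24 h at 37 °C, 5% CO2; washed and switched to 5% DCC-FBS/MEM. Serial dilutions 10^-7 to 10^-11 mol/L (0.1% DMSO) applied 8 h, then medium replaced and culture continued 4 days. Gla-type osteocalcin in supernatant measured by EIA at 450 nm against standards. EC50 expressed as ratio to 1,25(OH)2D3 (set 100%).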

Regarding `CCC(CC)(c1ccc(/C=C/C(O)(C(F)(F)F)C(F)(F)F)c(C)c1)c1ccc(OC[C@@H](O)CCC(=O)[O-])c(C)c1.[Na+]`, the Activity is 592% in assay [1], 252% with HL-60 and 3750% in assay [2].

For the compound `CCC(O)(/C=C/c1ccc(C(CC)(CC)c2ccc(OC[C@@H](O)CCC(=O)[O-])c(C)c2)cc1C)CC.[Na+]`, the Activity in assay [1] turned out to be 105%; in the assay with HL-60, 126%; in assay [2] it was 447%.

In the case of `CCC(CC)(c1ccc(CCC(O)(C(F)(F)F)C(F)(F)F)c(C)c1)c1ccc(OC[C@@H](O)CCC(=O)[O-])c(C)c1.[Na+]`, the Activity in assay [1] was determined as 91%; with HL-60 it was 106%; in assay [2], 429%.

As to `CCC(CC)(c1ccc(OCC(O)CO)c(C)c1)c1ccc(OCC(O)C(C)(C)C)c(C)c1` (centres undefined) [LG-190178], the Activity turned out to be 71% with HL-60 and 185% in assay [2].

Consider `CCC(CC)(c1ccc(C#CC(O)(C(F)(F)F)C(F)(F)F)c(C)c1)c1ccc(OC[C@@H](O)CCC(=O)[O-])c(C)c1.[Na+]`, for which the Activity came out at 30% in assay [1], 227% with HL-60 and 546% in assay [2].
